Experimental data: ChEMBL document CHEMBL1152919, “Chloro-oxime derivatives as novel small molecule chaperone amplifiers” (Bioorg Med Chem Lett, 2009)
Where “and” joins values, the source holds several entries; their conditions need not be identical. Equal entries are not always repeated. Calls of active or inactive are those of the source. No cut-off for these calls is given here.

Columns and labels:
[1] = tested on: SK-N-SH; assay: Decrease in human SK-N-SH cells proliferation upto 20 uM by Click-iT assay; type: functional, cell-based
Method in brief: (§1)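 Click-iT cell proliferation assay, run on HeLa and SK-N-SH cells across 0–20 µM compound.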

[2] = tested on: PC-12; assay: Cytoprotective activity against tunicamycin-induced endoplasmic reticulum stress in rat PC12 cells assessed as viability after 43 hrs relative to control; type: functional
Method in brief: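 PC12 cells, 5000/well, differentiated with NGF (50 ng/ml final) for 5–7 days until neurites appear. Compound (1:20 dilution) given together with tunicamycin (750 ng/mL final) for 43 h at 37 °C. Viability by ATPlite; ATP increase expressed against the DMSO plus tunicamycin control.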

[3] = Cytotoxicity against human HeLa cells by MTS assay; type: cell-based
[4] = biological target: T1, Heat shock factor protein 1 (Homo sapiens) (UniProt Q00613); assay: Transcriptional activation of HSF1 in heat shock stress-induced human HeLa cells assessed as granule formation treated 1 hr before heat shock challenge measured after 2 hrs by immunocytochemical staining; type: cell-based
T1 sequence (whole entry): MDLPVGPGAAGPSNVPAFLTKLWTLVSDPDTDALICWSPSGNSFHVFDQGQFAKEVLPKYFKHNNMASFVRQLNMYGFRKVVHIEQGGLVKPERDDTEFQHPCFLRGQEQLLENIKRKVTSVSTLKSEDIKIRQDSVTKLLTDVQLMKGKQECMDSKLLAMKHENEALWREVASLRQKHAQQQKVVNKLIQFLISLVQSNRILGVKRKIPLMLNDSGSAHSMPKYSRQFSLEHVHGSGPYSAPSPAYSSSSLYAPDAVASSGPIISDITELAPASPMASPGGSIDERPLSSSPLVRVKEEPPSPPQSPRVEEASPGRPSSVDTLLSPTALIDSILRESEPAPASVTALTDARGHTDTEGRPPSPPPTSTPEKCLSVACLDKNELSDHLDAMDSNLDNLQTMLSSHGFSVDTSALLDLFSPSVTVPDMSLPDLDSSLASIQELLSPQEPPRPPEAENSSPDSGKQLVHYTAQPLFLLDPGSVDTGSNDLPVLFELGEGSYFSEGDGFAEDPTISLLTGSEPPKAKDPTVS
Method in brief: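 HeLa cells given compound 1 h, then heat shock at 41 °C for 2 h without recovery; HSF1 immunocytochemical staining, quantified by high-content imaging. Range 0.3–80 µM, twofold dilution, 200-fold overall.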

[5] = tested on: HeLa; assay: Stimulation of human HeLa cells proliferation upto 20 uM by Click-iT assay; type: functional, cell-based; method in brief: as §1
[6] = Cytotoxicity against human SK-N-SH cells by MTS assay; type: cell-based
Method in brief: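 SK-N-SH cells, 14,000/well, seeded in DMEM with 10% FBS 18 h before compound (1:200 dilution; final 0.3–80 µM). MTS read-out; % inhibition = (MTS DMSO − MTS compound)/MTS DMSO ×100; CC50 by nonlinear regression; average SD across runs 14%.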

[7] = tested on: HeLa; assay: Increase in HSP70 expression in heat shock stress-induced human HeLa cells assessed as granule formation after 2 hrs of recovery time by immunocytochemical staining; type: functional, cell-based
Method in brief: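 HeLa cells heat-shocked at 41 °C; HSP70 immunocytochemical staining 2 h after heat shock; automated image acquisition, quantifying HSP70 granule count and total granule area.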

[8] = tested on: SK-N-SH; assay: Cytoprotective activity against MG132-induced stress in human SK-N-SH cells assessed as survivality treated 1 hr before MG132 challenge measured after 24 hrs relative to control; type: functional
Method in brief: (§2)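 SK-N-SH cells, 12,500/well, exposed to compound 1 h ahead of MG-132 (5 µM final), then 24 h. Viability by ATPlite-1step luminescence; increased ATP% = (RLU compound − RLU DMSO)/RLU DMSO ×100, with DMSO as negative control. Tested 0.3–80 µM in twofold steps; EC50 from nonlinear regression curve fit; max cytoprotection >60% scored active.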

[9] = tested on: SK-N-SH; assay: Cytoprotective activity against 26S proteasome inhibitor MG132-induced stress in human SK-N-SH cells assessed as cell viability treated 1 hr before MG132 challenge measured after 24 hrs; type: functional, cell-based; method in brief: as §2
[10] = biological target: T1, Heat shock factor protein 1 (Homo sapiens); assay: Transcriptional activation of HSF1 in human HeLa cells assessed as granule formation treated for 3 hrs at 37 degC without heat shock by immunocytochemical staining
[11] = biological target: T2, Heat shock factor protein 1 (Homo sapiens, UniProt Q00613); assay: Transcriptional activation of HSF1 in heat shock stress-induced human HeLa cells assessed as granule formation at 80 uM treated 1 hr before heat shock challenge measured after 2 hrs by immunocytochemical staining; type: cell-based
T2 sequence (Q00613 whole entry): T1 sequence (whole entry)

[12] = tested on: HeLa; assay: Cytotoxicity against human HeLa cells at 80 uM by MTS assay; type: cell-based
[13] = Homo sapiens, SK-N-SH, read-out: EC50

SMILES | EC50 [9, 13] [µM] | Activity [10] | CC50 [3] [µM] | CC50 [6] [µM] | also measured
OC(CO/N=C(\Cl)c1nc2ccccc2o1)CN1CCCCC1 (stereo not drawn) | 15.7 | – | 41.7 | 26 | Activity [1]: Active; Activity [2]: >200%; Activity [4]: 58%; Activity [5]: inactive; Activity [7]: 51%; EC50 ([7]; Homo sapiens, HeLa, 2 h): 32.9 µM; Activity [8]: 90.6%
OC(CO/N=C(\Cl)c1nc2ccc(Cl)cc2o1)CN1CCCCC1 (stereo not drawn) | 9 | inactive | 44.2 | 20 | –
OC(CO/N=C(\Cl)c1nc2ccc(F)cc2o1)CN1CCCCC1 (stereo not drawn) | 11 | inactive | > 80 | 37.3 | –
OC(CO/N=C(\Cl)c1cc2ccccc2s1)CN1CCCCC1 (stereo not drawn) | – | – | > 80 | 67.7 | EC50 ([9]; sk-n-sh): Not Active
Cc1ccc2nc(/C(Cl)=N/OCC(O)CN3CCCCC3)oc2c1 (stereo not drawn) | 6.1 | inactive | 18.8 | 28 | –
CCS(=O)(=O)c1ccc2oc(/C(Cl)=N/OCC(O)CN3CCCCC3)nc2c1 (stereo not drawn) | 5.9 | inactive | 41.4 | 44.2 | –
OC(CO/N=C(/c1nc2ccccc2o1)C(F)(F)F)CN1CCCCC1 (stereo not drawn) | – | – | > 80 | > 80 | EC50 ([9]; sk-n-sh): Not Active
OC(CO/N=C(\Cl)c1nc2cccc(F)c2o1)CN1CCCCC1 (stereo not drawn) | 3.8 | inactive | 19.3 | 16.9 | –
OC(CO/N=C(\Cl)c1nc2cc(F)ccc2o1)CN1CCCCC1 (stereo not drawn) | 12 | inactive | > 80 | 62.4 | –
O=C(NCC(O)CO/N=C(\Cl)c1nc2ccccc2o1)N1CCCCC1 (stereo not drawn) | 43.6 | inactive | 46.9 | 59.6 | Activity [4]: inactive; Activity [11]: 28%
OC(CO/N=C(\Cl)c1nc2ccccc2o1)CN1CCC(F)CC1 (stereo not drawn) | 18.8 | inactive | – | 52.6 | Inhibition [12]: 35%; Activity [11]: 63%
OC(CO/N=C(\Cl)c1nc2ccccc2o1)CN1CCCC(F)C1 (stereo not drawn) | 20 | inactive | 52.7 | 49.8 | –
OC(CO/N=C(\Cl)c1cc2ccccc2o1)CN1CCCCC1 (stereo not drawn) | – | – | > 80 | > 80 | EC50 ([9]; sk-n-sh): Not Active
C/C(=N\OCC(O)CN1CCCCC1)c1nc2ccccc2o1 (stereo not drawn) | – | – | > 80 | > 80 | EC50 ([9]; sk-n-sh): Not Active
O=C(NOCC(O)CN1CCCCC1)c1nc2ccccc2o1 (stereo not drawn) | – | – | > 80 | > 80 | EC50 ([9]; sk-n-sh): Not Active
OC(CO/N=C(\Cl)c1nc2ccccc2s1)CN1CCCC1 (stereo not drawn) | – | inactive | 60.1 | 31.1 | EC50 ([9]; sk-n-sh): Not Active
Cl/C(=N\OCCCN1CCCCC1)c1nc2ccccc2o1 | 58.7 | – | > 80 | > 80 | –
OC(CO/N=C/c1nc2ccccc2o1)CN1CCCCC1 (stereo not drawn) | – | – | > 80 | > 80 | EC50 ([9]; sk-n-sh): Not Active
CO/C(=N\OCC(O)CN1CCCCC1)c1nc2ccccc2o1 (stereo not drawn) | – | – | > 80 | > 80 | EC50 ([9]; sk-n-sh): Not Active
OC(CO/N=C(\Cl)c1nc2ccccc2s1)CN1CCCCC1 (stereo not drawn) | 13.5 | inactive | 49.1 | 26.5 | –
OC(CO/N=C(\Cl)c1nc2cc(Cl)ccc2o1)CN1CCCCC1 (stereo not drawn) | 6.3 | inactive | 31.4 | 23.2 | –
Cc1ccc2oc(/C(Cl)=N/OCC(O)CN3CCCCC3)nc2c1 (stereo not drawn) | 9.5 | inactive | – | 34.6 | –
CN(C)S(=O)(=O)c1ccc2nc(/C(Cl)=N/OCC(O)CN3CCCCC3)oc2c1 (stereo not drawn) | 7.9 | inactive | 45.1 | 42.4 | –
OC(CO/N=C(\Cl)c1nc2c(F)cccc2o1)CN1CCCCC1 (stereo not drawn) | 6.9 | inactive | 40.2 | 20.3 | –
OC(CO/N=C(\Cl)c1nc2ccccc2o1)CN1CCC(F)(F)CC1 (stereo not drawn) | 26.4 | inactive | > 80 | > 80 | Activity [11]: 49%
OC(CO/N=C(\Cl)c1nc2c(ccc3ccccc32)o1)CN1CCCCC1 (stereo not drawn) | 5.2 | inactive | 18.9 | 17.4 | –

The next lines start with results.

EC50 [9, 13] [µM] | Activity [10] | SMILES | CC50 [3] [µM] | CC50 [6] [µM] | also measured
14.7 | inactive | CC(C)N(CC(O)CO/N=C(\Cl)c1nc2ccccc2o1)C(C)C (stereo not drawn) | 45 | 30.8 | Activity [2]: >150% and 300%
61.7 | – | OC(CO/N=C(\Cl)c1nc2ccccc2o1)CN1CCOCC1 (stereo not drawn) | > 80 | > 80 | –
– | inactive | CC(C)(C)NCC(O)CO/N=C(\Cl)c1nc2ccccc2o1 (stereo not drawn) | 55.4 | 24.7 | Activity [4]: inactive; EC50 ([9]; sk-n-sh): Not Active
12.4 | inactive | CCCN(CC)CC(O)CO/N=C(\Cl)c1nc2ccccc2o1 (stereo not drawn) | 40.7 | 42.1 | –
11.1 | inactive | CC1CCCC(C)N1CC(O)CO/N=C(\Cl)c1nc2ccccc2o1 (stereo not drawn) | 78.9 | 36.2 | –
9.9 | inactive | CC(C)N(CC(O)CO/N=C(\Cl)c1nc2ccccc2o1)C(C)(C)C (stereo not drawn) | 30.8 | 40.3 | –
6.3 | inactive | CC(C)N(CC(O)CO/N=C(\Cl)c1nc2ccccc2o1)CC1CC1 (stereo not drawn) | 24.4 | 32.7 | –
9.3 | inactive | CC1CC(C)CN(CC(O)CO/N=C(\Cl)c2nc3ccccc3o2)C1 (stereo not drawn) | 55.3 | 34 | –
8.2 | inactive | CC(C)N(CCO)CC(O)CO/N=C(\Cl)c1nc2ccccc2o1 (stereo not drawn) | 50.2 | 30.6 | –
22.3 | inactive | CCCCN(CCCC)CC(O)CO/N=C(\Cl)c1nc2ccccc2o1 (stereo not drawn) | > 80 | 41 | –
10.1 | inactive | CC(C)N(CCCF)CC(O)CO/N=C(\Cl)c1nc2ccccc2o1 (stereo not drawn) | 33.8 | 46 | –
39.3 | – | CS(=O)(=O)NCC(O)CO/N=C(\Cl)c1nc2ccccc2o1 (stereo not drawn) | 48.5 | > 80 | –
10.2 | inactive | CCN(CC)CC(O)CO/N=C(\Cl)c1nc2ccccc2o1 (stereo not drawn) | – | 36.2 | –
10.2 | inactive | CCCN(CCC)CC(O)CO/N=C(\Cl)c1nc2ccccc2o1 (stereo not drawn) | – | 46.4 | –
41.9 | – | CC(=O)NCC(O)CO/N=C(\Cl)c1nc2ccccc2o1 (stereo not drawn) | > 80 | > 80 | –
8.9 | inactive | CCCN(CC(O)CO/N=C(\Cl)c1nc2ccccc2o1)C(C)C (stereo not drawn) | 57.6 | 50.4 | Activity [1]: Active; Activity [5]: inactive
20.9 | inactive | CCC(C)N(CC(O)CO/N=C(\Cl)c1nc2ccccc2o1)C(C)CC (stereo not drawn) | – | 54.2 | Activity [4]: inactive; Activity [11]: 62% and 25%
